According to PubChem BioAssay AID624324 (Broad Institute, 2012):
Activity calls are given as the source filed them.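 How the source made its calls: active means fitted AC50 at or under twice the sample's top valid tested dose, with viability loss; inconclusive means flat curve with 30 to 70% viability loss, or poor fit; inactive means the rest, including shifts toward viability gain.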

Test system: not listed separately
Test: A375 melanoma cell viability loss, dose response, counter-screen for MITF inhibitor project, CellTiter-Glo luminescence, dry powder, set 3 (AID 624324)
Settings: A375 melanoma viability, CellTiter-Glo ATP luminescence, 24 h; at 35 µM (top of the series)
How it was run: (§1)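 Assay system: A375 human melanoma cells, MITF-independent line with low MITF expression. Buffer or medium: phenol red-free DMEM, 10% FBS. Dosing: compounds pin-transferred to cells at multiple concentrations. Incubation: 24 h exposure at 37 °C, 5 min room-temperature reagent step. Detection: CellTiter-Glo luminescence measuring cellular ATP. Read-out basis: viability from ATP content.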

Compound | activity change, negative = viability loss
CN1CCN(C2=C(NS(=O)(=O)c3cccs3)C(=O)c3ccccc3C2=O)CC1 | 12.4% (inactive)
O=C1C(NS(=O)(=O)c2ccc(Br)cc2)=C(N2CCN(c3ccccc3)CC2)C(=O)c2ccccc21 | 0.602% (inactive)
C=CCNC1=C(NCC=C)C(=O)c2ccccc2C1=O | 1.61% (inactive)
COc1ccc(C2=C(NC(=O)c3ccc(OC)cc3-c3cccc(OC)c3)C(=O)c3ccccc3C2=O)cc1 | 4.86% (inactive)
NC1=C(c2ccccc2)C(=O)c2ccccc2C1=O | -6.89% (inactive)
C=CCNC1=C(NCCCN2CCOCC2)C(=O)c2ccccc2C1=O | 1.84% (inactive)
CN1CCN(C2=C(NS(=O)(=O)c3ccc(Br)cc3)C(=O)c3ccccc3C2=O)CC1 | 1% (inactive)
NC1=C(c2ccc(OC(F)(F)F)cc2)C(=O)c2ccccc2C1=O | -5.51% (inactive)
O=C(NC1=C(N2CCN(c3ccccc3)CC2)C(=O)c2ccccc2C1=O)c1ccccc1 | -7.51% (inactive)

Test system: A375 melanoma viability, CellTiter-Glo ATP luminescence, 24 h
Test: as above
Settings: not given
How it was run: as §1

Compound | AC50
O=C1C(Nc2ccccc2)=C(N2CCN(c3ccccc3)CC2)C(=O)c2ccccc21 | > 70 µM (inactive)
CC(=O)NC1=C(c2ccc3c(c2)oc2ccccc23)C(=O)c2ccccc2C1=O | 24.7 µM
COc1cccc(C2=C(NC(=O)c3ccccc3)C(=O)c3ccccc3C2=O)c1 | 16.2 µM
Cc1ccc(C(=O)NC2=C(c3ccc(OC(F)(F)F)cc3)C(=O)c3ccccc3C2=O)o1 | 30.4 µM
CN1CCN(C2=C(Nc3ccccc3)C(=O)c3ccccc3C2=O)CC1 | 27.2 µM
O=C(NC1=C(N2CCCCC2)C(=O)c2ccccc2C1=O)c1ccc(Br)cc1 | > 70 µM (inactive)
O=C1C(NS(=O)(=O)c2ccc(Br)s2)=C(N2CCOCC2)C(=O)c2ccccc21 | > 70 µM (inactive)
C=CCNC1=C(Nc2ccccc2)C(=O)c2ccccc2C1=O | > 70 µM (inactive)
C=CCNC1=C(N(C)C(C)=O)C(=O)c2ccccc2C1=O | 9.29 µM
C[C@@H](NC1=C(Nc2ccccc2)C(=O)c2ccccc2C1=O)c1ccccc1 | > 70 µM (inactive)
CN1CCN(C2=C(NC(=O)c3ccccc3)C(=O)c3ccccc3C2=O)CC1 | 13.6 µM
O=C1C(NS(=O)(=O)c2ccc(Br)cc2)=C(c2ccccc2)C(=O)c2ccccc21 | > 70 µM (inactive)
O=C(NC1=C(N2CCCCC2)C(=O)c2ccccc2C1=O)c1ccccc1 | > 70 µM (inactive)
O=C1C=C(Nc2ccccc2)C(=O)c2ccccc21 | 13.9 µM
O=C1C(NS(=O)(=O)c2ccc(Br)s2)=C(N2CCCCC2)C(=O)c2ccccc21 | > 70 µM (inactive)
O=C1C(NS(=O)(=O)c2ccc(Br)cc2)=C(N2CCSCC2)C(=O)c2ccccc21 | > 70 µM (inactive)
COc1ccc(C(=O)NC2=C(c3ccccc3)C(=O)c3ccccc3C2=O)cc1 | 24.8 µM
C=CCNC1=C(N2CCN(CC)CC2)C(=O)c2ccccc2C1=O | 15.7 µM
CC(=O)NC1=C(c2cccc(Cl)c2)C(=O)c2ccccc2C1=O | 9.51 µM
C=CCNC1=C(N2CCN(C)CC2)C(=O)c2ccccc2C1=O | 20.9 µM
O=C1C(NS(=O)(=O)c2cccs2)=C(N2CCCCC2)C(=O)c2ccccc21 | > 70 µM (inactive)

Compound | AC50
CCN(CC)CCCCNC1=C(Nc2ccccc2)C(=O)c2ccccc2C1=O | > 70 µM (inactive)
Cc1ccc(C(=O)NC2=C(c3ccccc3)C(=O)c3ccccc3C2=O)o1 | 16 µM
C=CCNC1=C(NCCCN(CC)CC)C(=O)c2ccccc2C1=O | 22 µM
COc1ccc(C2=C(NC(=O)c3ccccc3Cl)C(=O)c3ccccc3C2=O)cc1 | 12.2 µM
O=C(NC1=C(c2ccccc2)C(=O)c2ccccc2C1=O)c1ccc(Br)cc1 | 26.4 µM
O=C(NC1=C(c2ccccc2)C(=O)c2ccccc2C1=O)c1ccccc1 | 27.9 µM
COc1ccc(C2=C(NC(=O)c3ccccc3OC)C(=O)c3ccccc3C2=O)cc1 | 25.5 µM
O=C1C(NS(=O)(=O)c2ccc(Br)cc2)=C(N2CCCCC2)C(=O)c2ccccc21 | > 70 µM (inactive)
C=CCNC1=C(Cl)C(=O)c2ccccc2C1=O | > 70 µM (inactive)
O=C1C(Nc2ccccc2)=C(NS(=O)(=O)c2ccccc2[N+](=O)[O-])C(=O)c2ccccc21 | > 70 µM (inactive)
COc1ccc(C2=C(N)C(=O)c3ccccc3C2=O)cc1 | > 70 µM (inactive)
O=C(CNc1cccc2ccccc12)N/N=C/c1ccc([N+](=O)[O-])o1 | > 70 µM (inactive)
CC1CCN(CC(CS(=O)(=O)c2ccc([N+](=O)[O-])cc2)N2CCC(C)CC2)CC1 (configuration not stated) | > 70 µM (inactive)
NC1=CC(=O)c2ccccc2C1=O | > 70 µM (inactive)
C=CCNC1=C(N2CCOCC2)C(=O)c2ccccc2C1=O | 22.8 µM
COc1ccc(C(=O)NC2=C(c3ccc(OC(F)(F)F)cc3)C(=O)c3ccccc3C2=O)cc1 | 32.2 µM
C=CCNC1=C(NC(=O)c2ccccc2)C(=O)c2ccccc2C1=O | > 70 µM (inactive)
COc1ccc(C2=C(NC(=O)c3cccc(OC)c3)C(=O)c3ccccc3C2=O)cc1 | 27.2 µM
O=C1C(Nc2ccccc2)=C(N2CCSCC2)C(=O)c2ccccc21 | > 70 µM (inactive)
CCN1CCN(C2=C(NS(=O)(=O)c3cccs3)C(=O)c3ccccc3C2=O)CC1 | > 70 µM (inactive)
COc1cccc(-c2cc(C(=O)NC3=C(Cl)C(=O)c4ccccc4C3=O)ccc2OC)c1 | > 70 µM (inactive)

Compound | AC50
CCN1CCN(C2=C(NC(=O)c3ccc(Br)cc3)C(=O)c3ccccc3C2=O)CC1 | 18.4 µM
Cc1nc2ccccc2n1/N=C/c1ccc([N+](=O)[O-])s1 | > 70 µM (inactive)
O=C1C(NS(=O)(=O)c2cccs2)=C(N2CCOCC2)C(=O)c2ccccc21 | > 70 µM (inactive)
O=C1C(NS(=O)(=O)c2ccc(Br)cc2)=C(c2ccc(OC(F)(F)F)cc2)C(=O)c2ccccc21 | > 70 µM (inactive)
CCN1CCN(C2=C(NS(=O)(=O)c3ccc(Br)cc3)C(=O)c3ccccc3C2=O)CC1 | > 70 µM (inactive)
O=C1C(Nc2ccccc2)=C(N2CCOCC2)C(=O)c2ccccc21 | > 70 µM (inactive)
CC(=O)NC1=C(c2ccccc2)C(=O)c2ccccc2C1=O | 12.1 µM
O=C(NC1=C(N2CCOCC2)C(=O)c2ccccc2C1=O)c1ccccc1 | 26.9 µM
CCN(CC)CCCNC1=C(N(C)C(C)=O)C(=O)c2ccccc2C1=O | 6.19 µM
CCN1CCN(C2=C(N(C)C(C)=O)C(=O)c3ccccc3C2=O)CC1 | 15.2 µM
O=C1C(NS(=O)(=O)c2ccccc2)=C(N2CCCCC2)C(=O)c2ccccc21 | > 70 µM (inactive)
C=CCNC1=C(NS(=O)(=O)c2cccs2)C(=O)c2ccccc2C1=O | > 70 µM (inactive)
CC(=O)N(C)C1=C(N2CCN(C)CC2)C(=O)c2ccccc2C1=O | 15.6 µM
O=C1C(NS(=O)(=O)c2ccccc2)=C(N2CCOCC2)C(=O)c2ccccc21 | 13.8 µM
O=C(NC1=C(c2ccc(OC(F)(F)F)cc2)C(=O)c2ccccc2C1=O)c1ccco1 | 28 µM
COC1=C(NS(=O)(=O)c2ccccc2)C(=O)c2ccccc2C1=O | > 70 µM (inactive)
O=C(NC1=C(c2ccc(OC(F)(F)F)cc2)C(=O)c2ccccc2C1=O)c1ccccc1 | 23.6 µM
C=CCNC1=C(N2CCSCC2)C(=O)c2ccccc2C1=O | 11.3 µM
O=C(NC1=C(N2CCSCC2)C(=O)c2ccccc2C1=O)c1ccc(Br)cc1 | > 70 µM (inactive)
NC1=C(NC(=O)c2ccccc2)C(=O)c2ccccc2C1=O | > 70 µM (inactive)
C=CCNC1=C(NS(=O)(=O)c2ccc(Br)cc2)C(=O)c2ccccc2C1=O | > 70 µM (inactive)

Compound | AC50
COc1ccc(C(=O)NC2=C(c3ccc(OC)cc3)C(=O)c3ccccc3C2=O)cc1 | 14.9 µM
CC(=O)N(C)C1=C(N2CCOCC2)C(=O)c2ccccc2C1=O | 32.9 µM
O=C(NC1=C(c2ccccc2)C(=O)c2ccccc2C1=O)c1ccco1 | 13.8 µM
COc1ccc(C2=C(NC(C)=O)C(=O)c3ccccc3C2=O)cc1 | 13.3 µM
O=C(NC1=C(Cl)C(=O)c2ccccc2C1=O)c1ccccc1 | 29.9 µM
O=C1C(NS(=O)(=O)c2ccc(Br)s2)=C(N2CCSCC2)C(=O)c2ccccc21 | > 70 µM (inactive)
O=C(NC1=C(c2ccc(OC(F)(F)F)cc2)C(=O)c2ccccc2C1=O)c1ccccc1F | 36.6 µM
CN1CCN(C2=C(NS(=O)(=O)c3ccc(Br)s3)C(=O)c3ccccc3C2=O)CC1 | > 70 µM (inactive)
O=C1C(NCCCN2CCOCC2)=C(Nc2ccccc2)C(=O)c2ccccc21 | > 70 µM (inactive)
CCN1CCN(C2=C(NC(=O)c3ccccc3)C(=O)c3ccccc3C2=O)CC1 | 25 µM
CCN1CCN(C2=C(NS(=O)(=O)c3ccc(Br)s3)C(=O)c3ccccc3C2=O)CC1 | > 70 µM (inactive)
O=C1C(NS(=O)(=O)c2ccc(Br)cc2)=C(N2CCOCC2)C(=O)c2ccccc21 | > 70 µM (inactive)
COc1ccc(C2=C(NC(=O)c3cccc(Cl)c3)C(=O)c3ccccc3C2=O)cc1 | 16.8 µM
COc1ccc(C2=C(NC(=O)c3ccc(Cl)cc3)C(=O)c3ccccc3C2=O)cc1 | 27.7 µM
CN1CCN(C2=C(NC(=O)c3ccc(Br)cc3)C(=O)c3ccccc3C2=O)CC1 | 15.2 µM
CC(=O)N(C)C1=C(N2CCCCC2)C(=O)c2ccccc2C1=O | 29.1 µM
CCN(CC)CCNC1=C(Nc2ccccc2)C(=O)c2ccccc2C1=O | > 70 µM (inactive)
CC(=O)NC1=C(c2ccc(Cl)cc2)C(=O)c2ccccc2C1=O | 10.4 µM
C=CCNC1=C(N2CCCCC2)C(=O)c2ccccc2C1=O | 19.6 µM
C=CCNC1=C(NCCN(CC)CC)C(=O)c2ccccc2C1=O | 35.2 µM
